Bioassay records deposited in PubChem BioAssay by Broad Institute.
MITF TRPM1 HTS – activators of MITF-driven TRPM1 promoter reporter, primary screen, cell-based, SK-MEL-5, luciferase, single point | SK-MEL-5 TRPM1-promoter luciferase, 24 h; % of positive control, neutral wells = 0 | activation, % at 12.5 µM | 300,000 compounds, 0.75% hits;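 active = mean activation of at least 80% with every replicate also reaching 80%; inconclusive = mean reaches 80% but some replicate falls short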
Wnt bcat act – Wnt/beta-catenin pathway activators, primary screen, cell-based, plate reader, single point; AID 743398, 2014; 300,000 compounds, 1.2% hits; Wnt/beta-catenin reporter cell assay, activator; activation, % at 9.35 µM; in the data active = activation above about 30%, passing the limit was not always enough; inconclusive = no clear call, values can overlap the other calls
Cneo AK release – Cryptococcus neoformans cell lysis inducers, primary screen, AK release luminescence, single concentration; 360,000 compounds, 0.2% hits; C. neoformans lysis, adenylate kinase release luminescence, 4 h; normalised: neutral wells 0, clomiphene wells 100; lysis activity, % at 15 µM; AID 651654, 2012;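 active = mean lysis activity across replicates of at least 80%, whatever share of replicates individually reach that level; inactive = mean lysis activity below 80%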
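Assay system: C. neoformans cells. Amount: yeast cell density of 5 × 10^6 cells/mL. Technique: AK luminescence. Buffer or medium: YPD. Times: static 4 h at 37 °C with compound, 1 h detection. Dosing: single-point compound dose. Read-out: lysis from increased AK signal.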
PGC1a acetyl inh – inhibitors of PGC1a acetylation signal, primary screen, cell-based, U2OS, AlphaScreen, inhibitor mode | 350,000 compounds, 0.17% hits | AlphaScreen anti-acetyl-lysine; with virally co-expressed GCN5 acetyltransferase | inhibition, % at 15.6 µM;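 active = every replicate shows inhibition of at least 40%; inconclusive = mean inhibition at least 40% but some replicate below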
A number is an active result; ! = not active in a repeat. Only some compounds are listed: those with a hit (about 1.5% of all), similar ones and a draw of the others.

How did COc1ccc(C2Nc3ccccc3C(=O)N2c2ccc(C)cc2)cc1COc1ccccn1 (configuration not stated) do in these assays?
MITF TRPM1 HTS: inactive

What do the screens show for `O=C(CN1CCCCC1CO)c1ccc(OC(F)F)cc1` (configuration not stated)?
MITF TRPM1 HTS: inactive; Wnt bcat act: inactive

How did Cc1csc(NC(=O)c2oc3ccccc3c2C)n1 do in these assays?
MITF TRPM1 HTS: inactive; Wnt bcat act: inactive; Cneo AK release: inactive

What do the screens show for `Clc1ccc(N=C2SCCS2)cc1`?
MITF TRPM1 HTS: inactive; Wnt bcat act: inactive

What do the screens show for `O=C(c1cc2cc3ccc(Cl)cc3nc2o1)N1CCCCCC1`?
MITF TRPM1 HTS: 101.9; Cneo AK release: inactive; PGC1a acetyl inh: inactive

Results for O=C(Nc1ccc(Cl)cc1Cl)c1cc2ccccc2o1 ?
Wnt bcat act: inactive; Cneo AK release: inactive; PGC1a acetyl inh: inactive

What do the screens show for `Oc1ccc(Cl)cc1C1=Nc2ccccc2N=C(c2ccco2)C1`?
MITF TRPM1 HTS: inactive; Wnt bcat act: inactive; Cneo AK release: inactive; PGC1a acetyl inh: inactive

How did Brc1ccc(-c2nc(-c3ccccc3)no2)o1 do in these assays?
MITF TRPM1 HTS: inactive; Wnt bcat act: 49.7; Cneo AK release: inactive; PGC1a acetyl inh: inactive

How did O=C(CCN1CCCCC1)NCC[C@@H]1CC[C@H](NC(=O)c2ccc(F)cc2)[C@@H](CO)O1 do in these assays?
Cneo AK release: 86; PGC1a acetyl inh: inactive

How did CO[C@H]1CN(C)C(=O)c2cc(NC(=O)C3CC3)ccc2OC[C@H](C)N(C(=O)Cc2ccccn2)C[C@@H]1C do in these assays?
Cneo AK release: inactive; PGC1a acetyl inh: inactive

Results for Cc1cn(CCC(=O)Nc2ccc(N3CCOCC3)cc2)c2ccccc12 ?
MITF TRPM1 HTS: 81.4; Wnt bcat act: inactive; Cneo AK release: inactive; PGC1a acetyl inh: inactive

What do the screens show for `Clc1ccc(C=NN2CCCCCC2)cc1Cl`?
MITF TRPM1 HTS: inactive; Wnt bcat act: 55.6; Cneo AK release: inactive; PGC1a acetyl inh: inactive

Results for CC(C)c1ccc2nc(NC(=O)C3CC3)sc2c1 ?
MITF TRPM1 HTS: inactive; Wnt bcat act: 58.5; Cneo AK release: inactive; PGC1a acetyl inh: inactive

What do the screens show for `COc1cc(O)cc(/C=C/c2ccccc2)c1`?
MITF TRPM1 HTS: inactive; Wnt bcat act: inactive; Cneo AK release: inactive; PGC1a acetyl inh: inactive

What do the screens show for `COc1ccc2c3c(n(C)c2c1)[C@@H](CO)N(C(=O)CN(C)C)CC31CCN(Cc2cncnc2)CC1`?
PGC1a acetyl inh: inactive

Results for Cc1cccc(C)c1NC(=O)C1C(c2ccc3c(c2)OCO3)=Nc2ccccc2N1C(=O)c1ccccc1 (configuration not stated) ?
Wnt bcat act: inactive

How did COc1ccc(CN(C)C[C@@H]2OCCCC[C@@H](C)Oc3ccc(NC(=O)Nc4ccc(F)cc4)cc3C(=O)N([C@@H](C)CO)C[C@@H]2C)cc1 do in these assays?
Cneo AK release: inactive; PGC1a acetyl inh: inactive

Results for C[C@H](CO)N1C[C@H](C)[C@H](CN(C)C(=O)Nc2ccc(C(F)(F)F)cc2)Oc2ccc(NC(=O)Nc3cccc4ccccc34)cc2C1=O ?
Cneo AK release: inactive; PGC1a acetyl inh: inactive

What do the screens show for `COc1ccc(Nc2nc(-c3ccc(OC)cc3)cs2)cc1`?
MITF TRPM1 HTS: 94; Wnt bcat act: inactive; PGC1a acetyl inh: inactive

How did C[C@H]1CCCCO[C@H](CN(C)Cc2ccncc2)[C@@H](C)CN([C@@H](C)CO)C(=O)c2cc(NS(=O)(=O)c3ccccc3)ccc2O1 do in these assays?
Wnt bcat act: inactive; Cneo AK release: inactive; PGC1a acetyl inh: 73!

What do the screens show for `COc1ccc(S(=O)(=O)N(C)C[C@@H]2Oc3ccc(NS(=O)(=O)c4ccc(C)cc4)cc3C(=O)N([C@H](C)CO)C[C@H]2C)cc1`?
PGC1a acetyl inh: inactive

Results for O=C(NCC[C@H]1CC[C@@H](NC(=O)c2cnccn2)[C@@H](CO)O1)c1ccc2c(c1)OCO2 ?
Cneo AK release: inactive; PGC1a acetyl inh: inactive

How did O=C1NC(c2ccccc2Br)=N/C1=C\c1ccco1 do in these assays?
MITF TRPM1 HTS: inactive; Wnt bcat act: 70.4

What do the screens show for `C[C@@H]1CCCCO[C@@H](CN(C)C(=O)Cc2ccccc2)[C@@H](C)CN([C@@H](C)CO)C(=O)c2cc(NC(=O)C3CCCCC3)ccc2O1`?
Cneo AK release: inactive; PGC1a acetyl inh: inactive

Results for C[C@H](NC(=O)C[C@H]1C[C@@H]2c3cc(NS(C)(=O)=O)ccc3O[C@@H]2[C@@H](CO)O1)c1ccccc1 ?
Cneo AK release: inactive; PGC1a acetyl inh: inactive

Results for CCOCC(=O)Nc1nc2ccc(OCC)cc2s1 ?
MITF TRPM1 HTS: inactive; Wnt bcat act: 46; Cneo AK release: inactive; PGC1a acetyl inh: inactive

Results for O=[N+]([O-])c1ccc(/C=N/N2CCCCC2)cc1 ?
MITF TRPM1 HTS: 106.0; Wnt bcat act: inactive; Cneo AK release: inactive; PGC1a acetyl inh: inactive

How did O=C(c1ccc(Cl)cc1)C(Cn1cncn1)C(Sc1ccccc1)c1ccccc1 (configuration not stated) do in these assays?
MITF TRPM1 HTS: inactive; Cneo AK release: inactive; PGC1a acetyl inh: 61

How did O=C(C[C@H]1C[C@H]2c3cc(NC(=O)NC4CCCCC4)ccc3O[C@H]2[C@H](CO)O1)NCc1ccccc1 do in these assays?
Cneo AK release: inactive; PGC1a acetyl inh: inactive

What do the screens show for `COc1ccccc1CNC(=O)C[C@@H]1CC[C@@H]2[C@H](COc3ccc(NS(=O)(=O)c4ccc(C)cc4)cc3C(=O)N2C)O1`?
Cneo AK release: inactive; PGC1a acetyl inh: inactive

What do the screens show for `CC(C)(C)c1ccc(C(=O)Nc2ccc(F)cc2)s1`?
MITF TRPM1 HTS: 90.9; Wnt bcat act: inactive

How did COc1ccc2c3c([nH]c2c1)[C@H](CO)N(S(C)(=O)=O)CC31CN(C(=O)c2ccncc2)C1 do in these assays?
PGC1a acetyl inh: inactive

How did O=C(C[C@@H]1CC[C@H]2[C@@H](COC[C@H](O)CN2Cc2cccc(C(F)(F)F)c2)O1)NCc1ccccc1 do in these assays?
Cneo AK release: 100; PGC1a acetyl inh: inactive

Results for COc1ccc(-c2c(C)nn(-c3ccccc3)c2N)cc1OC ?
MITF TRPM1 HTS: inactive; Cneo AK release: inactive; PGC1a acetyl inh: inactive

What do the screens show for `c1ccc(-n2cnnc2SCc2nc3ccccc3s2)cc1`?
Wnt bcat act: 51; Cneo AK release: inactive; PGC1a acetyl inh: inactive

Results for CCC(=O)N(C)C[C@H]1Oc2cc(C#CC(C)(C)O)ccc2S(=O)(=O)N([C@@H](C)CO)C[C@@H]1C ?
Cneo AK release: 98; PGC1a acetyl inh: inactive

What do the screens show for `COCCNC(=O)C[C@H]1C[C@@H]2c3cc(NC(=O)C4CCC4)ccc3O[C@@H]2[C@H](CO)O1`?
Cneo AK release: 103; PGC1a acetyl inh: inactive

How did C[C@@H]1CN([C@@H](C)CO)C(=O)Cc2cc(NC(=O)CCCCCC(=O)Nc3ccccc3N)ccc2O[C@H]1CN(C)C(=O)Nc1ccccc1 do in these assays?
PGC1a acetyl inh: inactive

What do the screens show for `O=C(C[C@@H]1CC[C@@H]2[C@H](COC[C@H](O)CN2S(=O)(=O)c2cccc(Cl)c2)O1)Nc1ccccc1`?
Cneo AK release: inactive; PGC1a acetyl inh: inactive

How did O=C(C[C@@H]1CC[C@@H]2[C@H](COC[C@H](O)CN2Cc2cccc(C(F)(F)F)c2)O1)NCc1ccc(Cl)cc1 do in these assays?
Wnt bcat act: inactive; Cneo AK release: 83; PGC1a acetyl inh: inactive
